In ChEMBL document CHEMBL4024747, “Design, Synthesis, and Biological Activities of Vibsanin B Derivatives: A New Class of HSP90 C-Terminal Inhibitors” (J Med Chem, 2017):
Active and inactive are the calls of the source. The rule behind the calls is not given here.

Columns and labels:
MCF7 = assay: Antiproliferative activity against human MCF7 cells assessed as reduction in cell viability after 48 hrs by MTT assay; type: functional, cell-based; conditions: MCF7, 48 h
SMMC-7721 = assay: Antiproliferative activity against human SMMC7721 cells assessed as reduction in cell viability after 48 hrs by MTT assay; type: functional, cell-based; conditions: for IC50: SMMC-7721, 48 h
A549 = assay: Antiproliferative activity against human A549 cells assessed as reduction in cell viability after 48 hrs by MTT assay; type: functional, cell-based; conditions: for IC50: A549, 48 h
HL-60 = assay: Antiproliferative activity against human HL60 cells assessed as reduction in cell viability after 48 hrs by MTT assay; type: functional, cell-based; conditions: for IC50: HL-60, 48 h
SW480 = assay: Antiproliferative activity against human SW480 cells assessed as reduction in cell viability after 48 hrs by MTT assay; type: functional, cell-based; conditions: for IC50: SW480, 48 h
Oryctolagus cuniculus = species: Oryctolagus cuniculus; assay: Inhibition of HSP90 in rabbit reticulocyte lysate assessed as decrease in HSP90-dependant refolding of firefly luciferase at 10 uM after 30 mins by luciferase gene based assay
Outline: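 Firefly luciferase heat-denatured at 41 °C for 10 min, then added with rabbit reticulocyte lysate to compounds at 10 μM. Renaturation at room temperature for 3 h; luciferin substrate added and luminescence read. Refolding expressed relative to DMSO; novobiocin at 500 μM as reference. Three independent experiments.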

[1] = Stability of compound in pH 7.4 PBS at 37 degreeC after 12 hrs by HPLC analysis; type: physicochemical; conditions: buffer, pH 7.4, 12 h
Outline: (§1)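 Solution stability determined by HPLC after incubation in PBS pH 7.4 at 37 °C for 12 h.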

[2] = molecular target: Luciferin 4-monooxygenase (Photinus pyralis) (UniProt P08659); assay: Inhibition of firefly luciferase activity using luciferin substrate at 10 uM after 30 mins by luminescence assay
SK-BR-3 = assay: Antiproliferative activity against human SKBR3 cells assessed as reduction in cell viability after 48 hrs by MTT assay; type: functional, cell-based; conditions: SK-BR-3, 48 h
[3] = molecular target: Heat shock protein HSP 90-alpha (Homo sapiens) (UniProt P07900); assay: Inhibition of FITC-geldanamycin binding to human FLAG-tagged HSP90alpha N-terminal domain
[4] = molecular target: Heat shock protein HSP 90-beta (Homo sapiens) (UniProt P08238); assay: Inhibition of FITC-geldanamycin binding to human FLAG-tagged HSP90beta N-terminal domain
HepG2 = assay: Antiproliferative activity against human HepG2 cells assessed as reduction in cell viability after 48 hrs by MTT assay; type: functional, cell-based; conditions: HepG2, 48 h
AGS = assay: Antiproliferative activity against human AGS cells assessed as reduction in cell viability after 48 hrs by MTT assay; type: functional, cell-based
HeLa = assay: Antiproliferative activity against human HeLa cells assessed as reduction in cell viability after 48 hrs by MTT assay; type: functional, cell-based
BT-474 = assay: Antiproliferative activity against human BT474 cells assessed as reduction in cell viability after 48 hrs by MTT assay; type: functional, cell-based; conditions: BT-474, 48 h
Danio rerio = species: Danio rerio; assay: Toxicity in 3 days post fertilized zebrafish embryo assessed as changes in embryonic phenotypes at 4 to 16 uM after 12 hrs; conditions: in vivo
[5] = Half life of compound in toluene at 110 degreeC by HPLC analysis; type: physicochemical
Outline: (§2)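 Thermostability in toluene at 110 °C or 60 °C followed by HPLC; half-life estimated.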

[6] = Drug metabolism in deionized water assessed as compound decomposition at 100 degreeC after 10 mins by HPLC analysis relative to control; type: physicochemical; conditions: read-out: Drug metabolism
Outline: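 Thermostability determined by HPLC after heating in deionized water at 100 °C for 10 min; decomposition recorded in percent.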

[7] = Stability of compound in boiling ethyl alcohol by HPLC analysis; type: physicochemical
[8] = Half life of compound in toluene at 60 degreeC by HPLC analysis; type: physicochemical; outline: as §2
[9] = Drug degradation in pH 7.4 PBS at 37 degreeC after 12 hrs by HPLC analysis relative to control; outline: as §1
[10] = molecular target: Heat shock protein HSP 90-beta (Homo sapiens) (UniProt P08238); assay: Binding affinity to human FLAG-tagged HSP90beta C-terminal domain expressed in human 293T cells at 30 uM by Western blot analysis; type: cell-based
Outline: (§3)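 Flag-tagged full-length HSP90β and its NTD, MD and CTD constructs expressed by transfection in 293T cells; lysates incubated with 30 μM biotin-ViB, captured on streptavidin-agarose beads, bound protein detected by Western blot.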

[11] = molecular target: Heat shock protein HSP 90-beta (Homo sapiens) (UniProt P08238); assay: Binding affinity to human FLAG-tagged HSP90beta middle domain expressed in human 293T cells at 30 uM by Western blot analysis; type: cell-based; outline: as §3
[12] = molecular target: Heat shock protein HSP 90-beta (Homo sapiens) (UniProt P08238); assay: Binding affinity to human FLAG-tagged HSP90beta N-terminal domain expressed in human 293T cells at 30 uM by Western blot analysis; type: cell-based; outline: as §3
[13] = molecular target: Heat shock protein HSP 90-beta (Homo sapiens) (UniProt P08238); assay: Binding affinity to human recombinant His-tagged HSP90beta-CTD expressed in Escherichia coli BL21(DE3) at 80 uM after 2 hrs in presence of 18-fluro vibsanin B by Western blot analysis
[14] = molecular target: Heat shock protein HSP 90-beta (Homo sapiens) (UniProt P08238); assay: Binding affinity to human recombinant His-tagged HSP90beta-CTD expressed in Escherichia coli BL21(DE3) at 80 uM after 2 hrs in presence of vibsanin B by Western blot analysis
[15] = molecular target: Heat shock protein HSP 90-beta (Homo sapiens) (UniProt P08238); assay: Binding affinity to human recombinant His-tagged HSP90beta-CTD expressed in Escherichia coli BL21(DE3) at 80 uM after 2 hrs by Western blot analysis
[16] = molecular target: Heat shock protein HSP 90-beta (Homo sapiens) (UniProt P08238); assay: Binding affinity to human recombinant His-tagged HSP90beta-CTD expressed in Escherichia coli BL21(DE3) at 80 uM after 2 hrs in presence of ViB-4-OH by Western blot analysis
[17] = molecular target: Heat shock protein HSP 90-beta (Homo sapiens) (UniProt P08238); assay: Inhibition of recombinant human Biotin-labeled N-terminal His/Avi-tagged HSP90beta C-terminal domain (527 to 724 residues) expressed in Escherichia coli interaction with GST-tagged Cyp40 at 1 to 100 uM after 30 mins by Alphascreen assay
Outline: (§4)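 AlphaScreen assay: biotin-labelled HSP90β C-terminus (aa 527–724) mixed with GST-Cyp40 and compound (1–100 μM; novobiocin 500 μM) for 30 min at room temperature. Glutathione acceptor beads added for 30 min, then streptavidin donor beads for 10 min. Excitation at 680 nm, emission read at 520–620 nm; percent activity calculated against enzyme and background wells.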

[18] = molecular target: Heat shock protein HSP 90-beta (Homo sapiens) (UniProt P08238); assay: Inhibition of recombinant human Biotin-labeled N-terminal His/Avi-tagged HSP90beta C-terminal domain (527 to 724 residues) expressed in Escherichia coli interaction with GST-tagged Cyp40 at 500 uM after 30 mins by Alphascreen assay; outline: as §4
MDA-MB-468 = assay: Antiproliferative activity against human MDA-MB-468 cells assessed as reduction in cell viability after 48 hrs by MTT assay; type: functional, cell-based; conditions: MDA-MB-468, 48 h
Huh-7 = assay: Antiproliferative activity against human HuH7 cells assessed as reduction in cell viability after 48 hrs by MTT assay; type: functional, cell-based; conditions: Huh-7, 48 h
BEAS-2B = assay: Cytotoxicity against human BEAS2B cells assessed as reduction in cell viability after 48 hrs by MTT assay; type: cell-based

Heat shock protein HSP 90-beta (Homo sapiens), sequence (P08238 whole entry, the tested form may be a part): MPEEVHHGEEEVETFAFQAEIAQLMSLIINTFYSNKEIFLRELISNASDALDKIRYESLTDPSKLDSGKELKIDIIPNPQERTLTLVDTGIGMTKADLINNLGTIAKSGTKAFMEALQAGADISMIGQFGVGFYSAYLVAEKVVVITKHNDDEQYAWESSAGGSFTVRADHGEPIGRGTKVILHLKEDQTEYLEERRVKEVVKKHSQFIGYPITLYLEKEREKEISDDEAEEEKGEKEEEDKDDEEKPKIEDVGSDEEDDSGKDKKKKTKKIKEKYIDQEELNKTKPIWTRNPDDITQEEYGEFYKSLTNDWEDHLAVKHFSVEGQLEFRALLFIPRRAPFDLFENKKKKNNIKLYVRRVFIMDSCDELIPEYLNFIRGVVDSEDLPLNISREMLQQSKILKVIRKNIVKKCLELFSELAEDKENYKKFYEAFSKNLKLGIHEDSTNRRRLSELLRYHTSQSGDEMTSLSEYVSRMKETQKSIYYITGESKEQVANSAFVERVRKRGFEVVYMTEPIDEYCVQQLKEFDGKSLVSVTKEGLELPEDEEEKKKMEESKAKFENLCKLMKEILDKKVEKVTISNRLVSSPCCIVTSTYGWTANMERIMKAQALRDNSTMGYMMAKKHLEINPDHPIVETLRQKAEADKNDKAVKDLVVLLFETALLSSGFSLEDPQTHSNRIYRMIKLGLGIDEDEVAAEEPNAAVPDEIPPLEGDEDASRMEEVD
Luciferin 4-monooxygenase (Photinus pyralis), sequence (P08659 whole entry): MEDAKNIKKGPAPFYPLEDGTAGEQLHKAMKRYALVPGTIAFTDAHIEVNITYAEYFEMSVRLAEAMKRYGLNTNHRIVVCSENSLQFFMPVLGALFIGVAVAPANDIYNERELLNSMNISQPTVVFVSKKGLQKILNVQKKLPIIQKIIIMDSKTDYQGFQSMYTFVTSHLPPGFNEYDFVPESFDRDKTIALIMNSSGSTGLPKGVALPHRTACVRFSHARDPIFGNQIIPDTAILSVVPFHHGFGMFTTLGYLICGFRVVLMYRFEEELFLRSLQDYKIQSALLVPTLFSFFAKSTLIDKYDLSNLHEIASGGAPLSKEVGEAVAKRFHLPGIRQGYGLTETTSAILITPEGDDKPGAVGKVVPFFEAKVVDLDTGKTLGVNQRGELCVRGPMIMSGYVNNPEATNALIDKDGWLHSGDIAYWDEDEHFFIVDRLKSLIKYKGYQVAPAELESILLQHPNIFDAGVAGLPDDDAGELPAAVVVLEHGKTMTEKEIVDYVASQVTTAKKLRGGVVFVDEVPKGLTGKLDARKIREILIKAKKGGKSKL

| SMILES | IC50 (MCF7) | IC50 (SMMC-7721) | IC50 (A549) | IC50 (HL-60) | IC50 (SW480) | inhibition (Oryctolagus cuniculus) | inhibition [2] | further results |
| --- | --- | --- | --- | --- | --- | --- | --- | --- |
| C=C1/C=C/C(=O)/C(CO)=C\C[C@](C)(CCC=C(C)C)/C=C/[C@H]1OC(=O)C=C(C)C | 2750 nM | 4300 nM | 3090 nM | 2810 nM | 2970 nM | Active | inactive | Stability [1]: Stable |
| CC(C)=CCC[C@]1(C)/C=C/[C@@H](OC(=O)C=C(C)C)[C@](C)(O)/C=C/C(=O)/C(CCl)=C\C1 | 610 nM | 840 nM | 150 nM | 160 nM | 390 nM | Active | inactive | – |
| CC(C)=CCC[C@]1(C)/C=C/[C@@H](OC(=O)C=C(C)C)[C@](C)(O)/C=C/C(=O)/C(CO)=C\C1 [VIBSANIN B] | 2850 nM | 3250 nM | 3460 nM | 2640 nM | 2650 nM | Active | inactive | IC50 (SK-BR-3): 9190 nM; inhibition [3]: inactive; inhibition [4]: inactive; IC50 (HepG2): 19100 nM; IC50 (AGS): 9680 nM; IC50 (HeLa): 2480 nM; IC50 (BT-474): 4550 nM; Activity (Danio rerio): Toxic; half-life [5]: 5 min; degraded at 10 min [6]: 2.8%; Stability [7]: Stable; half-life [8]: 9 min; Drug degradation [9]: 4.92% |
| CC(C)=CCC[C@]1(C)/C=C/[C@@H](OC(=O)C=C(C)C)[C@](C)(O)/C=C/C(=O)/C(COC(=O)CNCc2cn(CCOCCOCCOC(=O)CCCC[C@@H]3SC[C@@H]4NC(=O)N[C@@H]43)nn2)=C\C1 | – | – | – | – | – | – | – | Activity [10]: Active; Activity [11]: Active; Activity [12]: inactive; Activity [13]: inactive; Activity [14]: inactive; Activity [15]: Active; Activity [16]: Active |
| CO[C@@H]1[C@@H](OC(N)=O)[C@@H](O)[C@H](Oc2ccc3c(O)c(NC(=O)c4ccc(O)c(CC=C(C)C)c4)c(=O)oc3c2C)OC1(C)C | – | – | – | – | – | – | – | inhibition [17]: Active; inhibition [18]: Active |
| CC(=O)O[C@]1(C)/C=C/C(=O)/C(CO)=C\C[C@](C)(CCC=C(C)C)/C=C/[C@H]1OC(=O)C=C(C)C | 2320 nM | 3080 nM | 3150 nM | 2370 nM | 2010 nM | < 50% | inactive | Stability [1]: Stable |
| CC(C)=CCC[C@]1(C)/C=C/[C@@H](OC(=O)C=C(C)C)[C@](C)(O)/C=C/C(=O)/C(CF)=C\C1 | 240 nM | 140 to 620 nM | 140 to 620 nM | 140 to 620 nM | 140 to 620 nM | Active | inactive | IC50 (MDA-MB-468): 310 nM; IC50 (SK-BR-3): 330 nM; IC50 (HepG2): 860 nM; IC50 (AGS): 740 nM; IC50 (Huh-7): 540 nM; IC50 (HeLa): 880 nM; IC50 (BT-474): 940 nM; IC50 (BEAS-2B): 770 nM; Activity (Danio rerio): Toxic |
| CC(C)=CCC[C@]1(C)/C=C/[C@@H](OC(=O)C=C(C)C)[C@](C)(O)/C=C/C(=O)/C(CN2CCCC2)=C\C1 | 220 nM | 140 nM | 180 nM | 160 nM | 310 nM | < 50% | inactive | – |
| CC(C)=CCC[C@]1(C)/C=C/[C@@H](OC(=O)C=C(C)C)[C@](C)(O)/C=C/C(=O)/C(CN=[N+]=[N-])=C\C1 | 4890 nM | 3080 nM | 1720 nM | 910 nM | 4230 nM | – | – | – |
| CC(C)=CCC[C@]1(C)/C=C/[C@@H](OC(=O)C=C(C)C)[C@](C)(O)/C=C/C(=O)/C(C(=O)O)=C\C1 | 16100 nM | > 10000 nM | > 10000 nM | > 10000 nM | > 10000 nM | – | – | – |
| CO/N=C/C1=C/C[C@](C)(CCC=C(C)C)/C=C/[C@@H](OC(=O)C=C(C)C)[C@](C)(O)/C=C/C1=O | 2510 nM | 3470 nM | 3470 nM | 4760 nM | 2630 nM | – | – | – |
| CO[C@@H]1/C=C/[C@@](C)(O)[C@H](OC(=O)C=C(C)C)/C=C/[C@@](C)(CCC=C(C)C)C/C=C\1CO | 33300 nM | 38800 nM | 11200 nM | 13800 nM | 12800 nM | – | – | – |
| CC(C)=CCC[C@]1(C)/C=C/[C@@H](OC(=O)C=C(C)C)[C@](C)(O)/C=C/C(=O)/C(C(=O)N(C)C)=C\C1 | 3670 nM | 3670 nM | 2700 nM | 3340 nM | 3300 nM | – | – | – |
| CC(C)=CCC[C@]1(C)/C=C/[C@@H](OC(=O)C=C(C)C)[C@](C)(O)/C=C/C(=O)/C(C=O)=C\C1 | 12600 nM | – | – | – | – | – | – | Activity (SMMC-7721): Active; Activity (A549): Active; Activity (HL-60): Active; Activity (SW480): Active |
| CC(C)=CCC[C@]1(C)/C=C/[C@@H](OC(=O)C=C(C)C)[C@](C)(O)/C=C/C(=O)/C(C(=O)N2CCCC2)=C\C1 | 17200 nM | 14900 nM | 13000 nM | 12300 nM | 15100 nM | – | – | – |
